# Reference: ChEMBL document CHEMBL1145421, “Discovery of novel antitumor antimitotic agents that also reverse tumor resistance” (J Med Chem, 2007)
# Assays:
# [1] = Cytotoxicity against MRP1 overexpressing human MCF7/VP cells after 48 hrs by SRB binding assay; format: functional, cell-based
# Outline: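 MCF-7/VP (MRP1-expressing, Pgp-negative) cells seeded at ~15% confluency and allowed 24 h to attach. Exposed 48 h to graded concentrations without vincristine. Survival measured by SRB binding versus ethanol controls.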
# [2] = Cytotoxicity against human T24 cells after 48 hrs by SRB binding assay; format: cell-based; conditions: T-24, 48 h
# [3] = Cytotoxicity against Pgp overexpressing human NCI/ADR cells after 48 hrs by SRB binding assay; format: functional, cell-based; conditions: NCI/ADR-RES
# Outline: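 NCI/ADR (Pgp-overexpressing) cells seeded at ~15% confluency and allowed 24 h to attach. Exposed 48 h to graded concentrations, as solubility allowed, without vinblastine. Survival measured by sulforhodamine B binding as % decrease in SRB binding versus ethanol-vehicle controls, mean of three wells per condition.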
# MCF7 = assay: Cytotoxicity against human MCF7 cells after 48 hrs by SRB binding assay; format: functional, cell-based; conditions: MCF7, 48 h
# Outline: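 Drug-sensitive MCF-7 cells seeded at ~15% confluency and allowed 24 h recovery. Exposed 48 h to graded concentrations. Survival measured by SRB binding as % decrease versus ethanol-vehicle controls, mean of triplicate wells.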
smiles,measurement,setting,value
Cc1nc(N)nc2c1c(CCc1ccccc1)cn2Cc1ccccc1,IC50,[1],18.3 µM
same,IC50,[2],12.7 µM
same,IC50,[3],18.2 µM
same,IC50,MCF7,10.7 µM
